Compounds with a hit are over-represented: about 2.2% of the library has one in this group of screens.
SUMO1 PPI mod – alters human SUMO1 binding to SIM partners. inhibition, % at 20 µM. hit rate 0.33% among 360,000. AID 602429. SUMO1 binding to a labelled peptide, TR-FRET, 1 h; in the data active = inhibition above about 37%
Target sequence (P63165 whole entry, looked up): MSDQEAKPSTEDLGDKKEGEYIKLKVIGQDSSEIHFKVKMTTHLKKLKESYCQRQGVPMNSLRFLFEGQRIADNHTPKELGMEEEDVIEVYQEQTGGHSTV
LMPTP block – blocks human LMPTP phosphatase; inhibition, % at 20 µM; hit rate 0.22% among 360,000; recombinant LMPTP-A, OMFP fluorogenic substrate, fluorescence intensity; P24666; AID 651560;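 active = compounds that cut the enzyme signal by at least half of the control window in the single-dose screen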;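 also: plate controls were DMSO wells with enzyme plus substrate for no effect and substrate without enzyme for full effect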
Target sequence (P24666 whole entry, looked up): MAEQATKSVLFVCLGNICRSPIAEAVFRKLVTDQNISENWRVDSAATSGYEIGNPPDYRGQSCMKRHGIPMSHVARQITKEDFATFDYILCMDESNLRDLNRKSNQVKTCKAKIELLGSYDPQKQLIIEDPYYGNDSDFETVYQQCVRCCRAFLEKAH
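Test system – LMPTP-A enzyme · Amount – LMPTP-A at 0.625 nM final in the reaction · Buffer or medium – Bis-Tris pH 6.0, DTT, detergent · Reagent – OMFP 400 µM · Doses – single 20 µM dose · Schedule – reaction 50 min, room temperature, dark · Detection – fluorescence intensity of OMFP turnover product · Evaluation – percent inhibition versus substrate-only and uninhibited controls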
DNMT1 block – inhibitors of human DNMT1 | inhibition (reported as % activation of signal), % at 10 µM | hit rate 0.83% among 360,000 | DNMT1 molecular beacon, Hinp1I cleavage, fluorescence; in the data active = inhibition above about 50%
GRK2 inh – blocks RNA aptamer binding to human GRK2; P25098; bead flow cytometry, FAM-aptamer displacement from GRK2; inhibition of aptamer binding, % at 10 µM; hit rate 0.59% among 330,000; AID 488847;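 active = inhibition of aptamer binding above 40%, roughly 3 SD of noise, on plates passing a quality check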;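 also: median bead fluorescence of bound FAM aptamer so fluorescent compounds give negative values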
Scp1 inh – blocks human Scp-1 phosphatase activity; Q9GZU7; Recombinant Scp1, phosphopeptide, malachite green phosphate absorbance; inhibition, % at 20 µM; hit rate 0.88% among 340,000;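 active = inhibition above about 50% at 20 µM, limit read from the data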;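 also: plate controls were DMSO wells with enzyme for no effect and wells lacking enzyme for full effect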
Target sequence (Q9GZU7 76-261 limits assumed): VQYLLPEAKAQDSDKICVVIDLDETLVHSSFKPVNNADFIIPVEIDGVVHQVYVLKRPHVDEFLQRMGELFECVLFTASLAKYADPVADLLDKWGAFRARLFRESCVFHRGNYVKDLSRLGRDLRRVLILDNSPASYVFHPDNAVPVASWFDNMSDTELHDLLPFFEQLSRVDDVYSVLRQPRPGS
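Test system: SCP-1 catalytic domain; Buffer or medium: Acidic Tris acetate buffer with magnesium and detergent; Also added: Phosphorylated 17-residue peptide substrate; Compound: single 20 µM dose, 1% DMSO; Schedule: enzyme reaction 45 min at room temperature, colour 5 min, stabilisation 30 min; Signal: Phosphate-binding colour reagent, absorbance read at 630 nm.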
STEP block – blocks human striatal-enriched tyrosine phosphatase. AID 588621. recombinant STEP, OMFP fluorogenic substrate, fluorescence. hit rate 0.25% among 360,000. P54829. inhibition, % at 20 µM;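 active = inhibition at 20 µM, scaled per plate between control wells, above about 37%, limit read from the data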;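 also: 0% = DMSO with enzyme and substrate and 100% = substrate only without enzyme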
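Assay system: isolated STEP enzyme / Timing: 20 min at room temperature, dark / Doses: 20 µM, 1% DMSO / Technique: fluorescence intensity, excitation 480 nm, emission 540 nm / Reagent: fluorogenic phosphatase substrate OMFP at 25 µM final / Measure: percent inhibition scaled to no-enzyme and uninhibited-enzyme controls, plate-pattern corrected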
DNMT1 interf DR – counter-screen for DNMT1 inhibitors: spectral interference, dose response; shares compounds with DNMT1 block; molecular beacon fluorescence; IC50, µM; 200 tested, under 10 active; call rule not given here
DNMT1 confirm – confirmation of human DNMT1 inhibitors; DNMT1 molecular beacon HinP1I cleavage, fluorescence; hit rate 8% among 2,300; inhibition, % at 10 µM; AID 602385; shares compounds with DNMT1 block;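 active = average inhibition of at least 30% in the single-concentration confirmation test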
DNMT1 interf – shows spectral interference in the DNMT1 beacon assay; shares compounds with DNMT1 block; DNMT1 molecular beacon spectral interference counterscreen, fluorescence 485/520; activation (fluorescence interference), % at 10 µM; hit rate 1% among 2,300; AID 602387;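 active = activation of at least 30% at 10 µM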;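 also: DNMT1 catalytic domain with a HinP1I cleavage step and a FAM/dabcyl DNA beacon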
An asterisk follows results filed as active; · = no result shown.

SMILES	SUMO1 PPI mod	LMPTP block	DNMT1 block	GRK2 inh	Scp1 inh	STEP block	DNMT1 confirm	DNMT1 interf	others
O=C(CN1C(=O)/C(=C\c2ccc(F)cc2)Oc2ccccc21)NCc1ccco1	-1	-1	52*	1	-5	1	2	4
Cc1cc(NC(=O)c2ccco2)c(=O)n(Cc2cccc(C(F)(F)F)c2)c1	-8	1	66*	4	-6	0	3	5
COc1ccccc1C(=O)N/C(=C\c1cn(C)c2ccccc12)C(=O)N1CCOCC1	-10	-1	-1	0	-2	-1	·	·
Cc1cc(C)c2c(N)c3cccc(C)c3nc2n1	-2	13	73*	1	-10	-11	40*	-3	DNMT1 interf DR=>99
O=C(Nc1ccccc1Cl)N1CCN(C/C=C/c2ccccc2)CC1	4	-1	4	0	6	-4	·	·
COc1ccc(-c2cc(=O)oc3c(C)c(OC(=O)c4cccs4)ccc23)cc1	1	2	60*	4	1	1	3	-9
CC1(c2nnnn2-c2ccc3c(c2)OCCO3)CCC(=O)N1Cc1ccc(F)cc1 (stereo not drawn)	3	1	·	·	·	·	·	·
CC1CCCC/C1=N\NC(=S)NCCc1ccccc1 (stereo not drawn)	-7	0	0	1	-1	-1	·	·
COc1ccc(Nc2ccc(OC)cc2)cc1	20	9	56*	3	-10	10	3	1
Cc1ccc(-c2nc3c(c(=O)[nH]c(=O)n3Cc3ccccc3)n2C)o1	0	10	70*	·	27	2	4	0
Cc1cc(=O)oc(C)c1C(=O)NNC(=O)C1(C)CC1Br (stereo not drawn)	9	-2	1	4	-1	-3	·	·
O=C(CCc1nc2ccccc2c(=O)[nH]1)Nc1nnc(SCc2ccc(F)cc2)s1	7	5	64*	1	-1	1	2	77*
O=C1[C@H]2[C@@H]3CCN1CCC[C@@H]2C=C[C@@H]3c1ccc(Br)cc1	4	0	·	·	·	·	·	·
Cc1nc(N)sc1-c1csc(NCc2ccccc2)n1	11	0	-38	0	-10	7	·	·
COc1ccc(S(=O)(=O)N2CCN(C(=O)C3COc4ccccc4O3)CC2)cc1 (stereo not drawn)	19	56*	95*	14	64*	35	54*	2	DNMT1 interf DR=>99
COc1ccc2cc(C(=O)NCc3ccco3)c(=O)oc2c1	-16	-2	4	3	-8	-2	·	·
COc1ccc(NC(=O)c2cc(-c3ccco3)nc3ccccc23)cn1	-5	14	49	10	67*	4	2	0
COc1ccc(C2=Nc3ccccc3N(C(=O)c3ccc4ncccc4c3)C2C(=O)NC2CCCC2)cc1 (stereo not drawn)	-15	1	·	·	·	·	·	·
CC(=O)c1c(C)[nH]c(C(=O)Nc2cccc3ccccc23)c1C	-17	0	0	1	-6	0	·	·
CC(C)(C)N1C(=O)c2ccccc2NC(=O)C1C(=O)NCc1ccco1 (stereo not drawn)	6	-1	·	·	·	·	·	·
C/C(=C\c1ccc(C(=O)O)cc1)c1ccc2c(c1)C(C)(C)CCC2(C)C	11	-1	52*	1	-6	-2	21	0
CCOc1ccccc1-c1cnc(NC)cn1	-5	2	-4	·	·	-3	·	·
CC(=O)N1CCN(CC(=O)Nc2cc(S(=O)(=O)N3CCCCC3)ccc2C)CC1	1	-1	2	0	-3	-2	·	·
CCCCN(C=O)c1c(CC)nc2c(OCCOc3ccccc3)cccn12	-2	3	-2	·	·	2	·	·
Cc1cccc(N2C(=O)CC(Sc3nc(C)cc(C)n3)C2=O)c1 (stereo not drawn)	-1	0	2	1	-7	-2	·	·
SMILES	SUMO1 PPI mod	LMPTP block	DNMT1 block	GRK2 inh	Scp1 inh	STEP block	DNMT1 confirm	DNMT1 interf	others
O=C(N/N=C/c1cc(Cl)cc([N+](=O)[O-])c1O)NC12CC3CC(CC(C3)C1)C2	-1	78*	72*	3	23	8	7	-5
CCOc1cc(/C=C(\C#N)C(=O)Nc2cccc(C(=O)O)c2)ccc1OCc1ccc(Br)cc1	82*	-2	89*	0	34	96*	104*	-1	DNMT1 interf DR=>99
O=C(NC1CCCCC1)C1c2ccccc2OCC(=O)N1CCc1c[nH]c2ccccc12 (stereo not drawn)	-1	-1	·	·	·	·	·	·
Cc1ccc(S(=O)(=O)c2c(N)n(CCCN(C)C)c3nc4ccccc4nc23)cc1	-9	3	-6	1	-4	3	·	·
COc1ccccc1CCNC(=O)c1cc(-c2ccncc2)nc2ccc(Br)cc12	-10	14	50*	·	12	9	1	-1
CN(C)C(CNC(=O)C1CC(=O)N(c2cccc(C(F)(F)F)c2)C1)c1ccccc1 (stereo not drawn)	-1	-3	91*	·	·	-1	2	4
CCn1nnnc1NCc1ccc(N2CCCC2)cc1	0	60*	82*	0	-2	4	4	3
COc1ccc2oc(C(=O)N3CCN(C(=O)c4ccco4)CC3)c(C)c2c1	0	0	-2	1	-8	-1	·	·
COc1ccc(NC(=O)C2Cc3c(-c4cccc(C(N)=O)c4)ccnc3O2)cc1 (stereo not drawn)	3	-1	55*	·	·	1	12	6
c1ccc2c(c1)c1c(c3ccccc32)CN2CCCC2C1 (stereo not drawn)	-17	13	54*	·	22	-4	29	0	DNMT1 interf DR=>99
N#Cc1ccc(CSc2nnc(NC(=O)CCc3nc4ccccc4c(=O)[nH]3)s2)cc1	8	1	68*	0	-4	1	0	-5
CC(SC(C)C(=O)NN=Cc1cccc(Cl)c1)C(=O)NN=Cc1cccc(Cl)c1 (stereo not drawn)	-1	-1	65*	·	-7	0	6	7
COc1ccc(C(=O)Nc2ccc(N3CCCC3)cc2)cc1	5	40	86*	0	-9	5	4	1
COc1ccc(CCNC(=O)C2CCCN(S(=O)(=O)c3ccccc3)C2)cc1 (stereo not drawn)	-2	0	82*	0	-2	0	2	2
O=C(O)CCCN1C(=O)/C(=C\c2ccccc2OCc2ccccc2)SC1=S	14	5	1	2	-6	4	·	·
Cc1ccc(CNC(=O)c2nnn(CC(=O)Nc3cc(C)cc(C)c3)c2N)cc1	3	14	56*	0	-1	-2	-2	0
